Data set [1] concerns the target T1, Prostaglandin E2 receptor EP1 subtype (Homo sapiens, UniProt P34995).
T1 sequence (P34995 whole entry): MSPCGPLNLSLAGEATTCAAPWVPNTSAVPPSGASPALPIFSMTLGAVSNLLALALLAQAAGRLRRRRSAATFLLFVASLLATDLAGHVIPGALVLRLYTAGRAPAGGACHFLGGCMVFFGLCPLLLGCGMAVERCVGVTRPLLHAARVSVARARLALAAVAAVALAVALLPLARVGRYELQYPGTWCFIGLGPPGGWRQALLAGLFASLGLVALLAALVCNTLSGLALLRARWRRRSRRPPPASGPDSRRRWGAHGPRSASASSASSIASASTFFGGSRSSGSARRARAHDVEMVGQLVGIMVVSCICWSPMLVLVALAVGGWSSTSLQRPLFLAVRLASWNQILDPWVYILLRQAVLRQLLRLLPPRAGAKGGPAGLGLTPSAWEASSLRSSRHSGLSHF
The data set can be described thus: Displacement of [3H]PGE2 from human EP1 receptor expressed in CHO cells. It is filed as cell-based. In short, it runs like this:
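Radioligand binding with [3H]-PGE2 in CHO cells overexpressing human EP1 receptor. Values are the mean of at least three experiments with standard deviations.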

A further data set has as its system Brain. The data set can be described thus: (§1) Drug level in brain of complete Freund's adjuvant-induced rat inflammatory pain model at 10 mg/kg, po administered after 23 hrs of adjuvant challenge measured after 1 hr. The conditions noted are these: in vivo, 1 h. On the set-up: dose 10 mg/kg, route oral. It is filed as ADME, organism-based. In short, it runs like this:
(§2)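 CFA rat study: oral doses of 1, 3 or 10 mg/kg given 23 h after intraplantar adjuvant, samples 1 h post-dose. Blood values are the mean from seven animals. Brain values are the mean from three animals.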

The subject of data set [2] is Rattus norvegicus. The data set can be described thus: […] activity against complete Freund's adjuvant-induced inflammatory pain in rat assessed as reversal of hypersensitivity at 10 mg/kg, po administered 23 hrs post-adjuvant challenge measured after 1 hr. It is filed as functional. In short, it runs like this:
(§3)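 Rats given adjuvant by intraplantar injection; oral dosing at 1, 3 and 10 mg/kg 23 h later. Hypersensitivity assessed by weight-bearing 1 h post-dose. ED50 derived across doses.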

A further data set deals with T2, Cytochrome P450 1A2 (Homo sapiens, UniProt P05177).
T2 sequence (P05177 whole entry): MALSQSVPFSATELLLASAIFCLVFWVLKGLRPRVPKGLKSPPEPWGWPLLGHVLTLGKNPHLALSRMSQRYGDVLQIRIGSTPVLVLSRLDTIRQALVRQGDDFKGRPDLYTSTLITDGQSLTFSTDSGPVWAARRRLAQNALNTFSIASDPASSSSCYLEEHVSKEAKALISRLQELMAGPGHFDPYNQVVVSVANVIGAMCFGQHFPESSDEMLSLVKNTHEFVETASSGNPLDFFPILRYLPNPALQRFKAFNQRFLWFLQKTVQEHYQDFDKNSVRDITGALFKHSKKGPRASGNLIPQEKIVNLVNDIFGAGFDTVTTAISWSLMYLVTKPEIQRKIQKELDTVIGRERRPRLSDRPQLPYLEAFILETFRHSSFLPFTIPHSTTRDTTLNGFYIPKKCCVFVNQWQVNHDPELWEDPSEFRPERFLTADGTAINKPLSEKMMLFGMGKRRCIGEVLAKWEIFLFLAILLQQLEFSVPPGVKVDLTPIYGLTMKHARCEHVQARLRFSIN
The data set can be described thus: Inhibition of human CYP1A2. In kind it is ADME. In short, it runs like this:
(§4)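 Inhibition of metabolism of fluorometric substrates (Cypex protocol); IC50 values are the mean of three experiments ± standard deviation.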

Data set [3] is described as follows: Metabolic stability in human liver microsomes assessed as compound turnover after 30 mins. To be noted: read-out: Stability. It is filed as ADME, Microsome.
In data set [4] the target is T1, Prostaglandin E2 receptor EP1 subtype. The data set can be described thus: Antagonist activity at human recombinant EP1 receptor expressed in CHO cells assessed as inhibition of PGE2-mediated intracellular calcium mobilization by FLIPR method. It is filed as functional, cell-based. In short, it runs like this:
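CHO cells recombinantly overexpressing human EP1 receptor; antagonism measured as block of PGE2-mediated intracellular Ca2+ mobilization. Values are the mean of at least three experiments with standard deviations.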

A short description of data set [5]: Metabolic stability in rat liver microsomes assessed as compound turnover after 30 mins. It is filed as ADME, Microsome. To be noted: read-out: Stability.
Another data set concerns the target Cytochrome P450 2C9 (Homo sapiens, UniProt P11712). The data set can be described thus: Inhibition of human CYP2C9. In kind it is ADME. In short, it runs like this:
as §4

A short description of data set [6]: Lipophilicity, log D at pH 7.4. It is filed as physicochemical. To be noted: buffer.
The next data set has as its target Cytochrome P450 2C19 (Homo sapiens, UniProt P33261). The data set can be described thus: Inhibition of human CYP2C19. It is filed as ADME. In short, it runs like this: as §4
Another data set deals with Cytochrome P450 2D6 (Homo sapiens, UniProt P10635). The data set can be described thus: Inhibition of human CYP2D6. In kind it is ADME. In short, it runs like this: as §4
Data set [7] in a line: Selectivity for human recombinant EP1 receptor over DP1.
Data set [8] can be described thus: as §1. The conditions noted are these: brain, read-out: Drug uptake. Also noted: dose 10 mg/kg, route oral. In kind it is ADME, organism-based. In short, it runs like this: as §2
For data set [9], the target named is T3, Cytochrome P450 3A4 (Homo sapiens, UniProt P08684). Kind of data set: Inhibition of human CYP3A4 using PPR substrate. In kind it is ADME.
The nature of data set [10]: Drug level in blood of complete Freund's adjuvant-induced rat inflammatory pain model at 1 mg/kg, po administered after 23 hrs of adjuvant challenge measured after 1 hr. In kind it is ADME, organism-based. On the set-up: dose 1 mg/kg, route oral. The conditions noted are these: read-out: Drug uptake. In short, it runs like this:
as §2

The nature of data set [11]: Drug level in brain of complete Freund's adjuvant-induced rat inflammatory pain model at 3 mg/kg, po administered after 23 hrs of adjuvant challenge measured after 1 hr. In kind it is ADME, organism-based. The conditions noted are these: read-out: Drug uptake. Also noted: dose 3 mg/kg, route oral. In short, it runs like this: as §2
Data set [12] can be described thus: Drug level in blood of complete Freund's adjuvant-induced rat inflammatory pain model at 10 mg/kg, po administered after 23 hrs of adjuvant challenge measured after 1 hr. The conditions noted are these: read-out: Drug uptake. It is filed as ADME, organism-based. On the set-up: dose 10 mg/kg, route oral. In short, it runs like this:
as §2

Data set [13] concerns Rattus norvegicus. The data set can be described thus: […] activity against complete Freund's adjuvant induced inflammatory pain in po dosed rat assessed as reversal of hypersensitivity post-adjuvant challenge after 1 hr. In kind it is functional. In short, it runs like this: as §3
Data set [14] in a line: Ratio of drug level in brain to blood in complete Freund's adjuvant-induced rat inflammatory pain model at 3 mg/kg, po administered after 23 hrs of adjuvant challenge measured after 1 hr. It is filed as ADME, organism-based. On the set-up: dose 3 mg/kg, route oral. The conditions noted are these: brain and blood. In short, it runs like this:
(§5)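 Rat CFA inflammatory pain model: oral dosing at 1, 3 or 10 mg/kg 23 h after intraplantar adjuvant; blood and brain sampled 1 h post-dose from the same animal; Br:Bl ratio is the mean from three animals.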

Data set [15] in a line: Drug level in brain of complete Freund's adjuvant-induced rat inflammatory pain model at 1 mg/kg, po administered after 23 hrs of adjuvant challenge measured after 1 hr. To be noted: read-out: Drug uptake. Also noted: dose 1 mg/kg, route oral. In kind it is ADME, organism-based. In short, it runs like this:
as §2

The target of data set [16] is T3, Cytochrome P450 3A4. Kind of data set: Inhibition of human CYP3A4 using DEF substrate. It is filed as ADME.
Data set [17] can be described thus: Drug level in blood of complete Freund's adjuvant-induced rat inflammatory pain model at 3 mg/kg, po administered after 23 hrs of adjuvant challenge measured after 1 hr. In kind it is ADME, organism-based. On the set-up: dose 3 mg/kg, route oral. To be noted: read-out: Drug uptake. In short, it runs like this: as §2
Data set [18] in a line: Ratio of drug level in brain to blood in complete Freund's adjuvant-induced rat inflammatory pain model at 1 mg/kg, po administered after 23 hrs of adjuvant challenge measured after 1 hr. It is filed as ADME, organism-based. On the set-up: dose 1 mg/kg, route oral. To be noted: brain and blood. In short, it runs like this:
as §5

Data set [19] can be described thus: Ratio of drug level in brain to blood in complete Freund's adjuvant-induced rat inflammatory pain model at 10 mg/kg, po administered after 23 hrs of adjuvant challenge measured after 1 hr. On the set-up: dose 10 mg/kg, route oral. To be noted: brain and blood. In kind it is ADME, organism-based. In short, it runs like this: as §5

Cytochrome P450 2D6, sequence (P10635 whole entry): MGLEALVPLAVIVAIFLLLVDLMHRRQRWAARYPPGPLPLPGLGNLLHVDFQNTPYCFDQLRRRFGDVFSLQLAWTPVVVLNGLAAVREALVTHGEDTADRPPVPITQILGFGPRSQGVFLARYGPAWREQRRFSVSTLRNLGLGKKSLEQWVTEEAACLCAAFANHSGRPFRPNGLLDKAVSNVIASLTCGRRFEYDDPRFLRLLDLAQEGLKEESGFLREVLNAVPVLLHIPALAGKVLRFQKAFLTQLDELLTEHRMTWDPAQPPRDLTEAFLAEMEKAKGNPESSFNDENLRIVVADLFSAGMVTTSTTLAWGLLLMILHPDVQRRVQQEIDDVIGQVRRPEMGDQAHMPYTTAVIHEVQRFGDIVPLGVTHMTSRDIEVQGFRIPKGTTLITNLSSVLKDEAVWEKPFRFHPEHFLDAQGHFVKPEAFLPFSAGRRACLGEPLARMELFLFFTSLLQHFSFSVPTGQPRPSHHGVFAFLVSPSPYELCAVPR
Cytochrome P450 2C19, sequence (P33261 whole entry): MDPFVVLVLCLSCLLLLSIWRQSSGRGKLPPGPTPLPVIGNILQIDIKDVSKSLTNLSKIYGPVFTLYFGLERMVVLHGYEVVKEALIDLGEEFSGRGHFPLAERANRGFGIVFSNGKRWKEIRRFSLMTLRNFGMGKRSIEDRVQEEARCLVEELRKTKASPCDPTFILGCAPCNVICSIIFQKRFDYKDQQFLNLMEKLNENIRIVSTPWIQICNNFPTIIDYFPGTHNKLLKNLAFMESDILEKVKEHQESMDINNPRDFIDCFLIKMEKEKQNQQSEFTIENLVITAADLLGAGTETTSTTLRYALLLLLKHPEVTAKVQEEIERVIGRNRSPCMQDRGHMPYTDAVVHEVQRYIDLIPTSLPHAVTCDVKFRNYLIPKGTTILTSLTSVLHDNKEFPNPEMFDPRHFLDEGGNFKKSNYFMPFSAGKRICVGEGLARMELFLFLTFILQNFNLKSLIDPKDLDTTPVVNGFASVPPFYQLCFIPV
Cytochrome P450 2C9, sequence (P11712 whole entry): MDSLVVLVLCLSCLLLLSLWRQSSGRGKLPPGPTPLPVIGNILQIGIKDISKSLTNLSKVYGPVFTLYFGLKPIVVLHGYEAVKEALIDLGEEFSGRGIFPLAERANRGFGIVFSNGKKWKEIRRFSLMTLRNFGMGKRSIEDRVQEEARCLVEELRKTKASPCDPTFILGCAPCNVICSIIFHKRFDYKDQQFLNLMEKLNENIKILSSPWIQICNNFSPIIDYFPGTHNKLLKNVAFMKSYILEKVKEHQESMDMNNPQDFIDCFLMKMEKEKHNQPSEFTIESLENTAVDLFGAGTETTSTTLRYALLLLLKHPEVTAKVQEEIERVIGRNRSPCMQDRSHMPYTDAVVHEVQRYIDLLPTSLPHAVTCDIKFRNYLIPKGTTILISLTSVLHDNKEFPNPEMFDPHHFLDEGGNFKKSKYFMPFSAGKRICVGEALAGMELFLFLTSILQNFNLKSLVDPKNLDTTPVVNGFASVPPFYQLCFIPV
T3 sequence (P08684 whole entry): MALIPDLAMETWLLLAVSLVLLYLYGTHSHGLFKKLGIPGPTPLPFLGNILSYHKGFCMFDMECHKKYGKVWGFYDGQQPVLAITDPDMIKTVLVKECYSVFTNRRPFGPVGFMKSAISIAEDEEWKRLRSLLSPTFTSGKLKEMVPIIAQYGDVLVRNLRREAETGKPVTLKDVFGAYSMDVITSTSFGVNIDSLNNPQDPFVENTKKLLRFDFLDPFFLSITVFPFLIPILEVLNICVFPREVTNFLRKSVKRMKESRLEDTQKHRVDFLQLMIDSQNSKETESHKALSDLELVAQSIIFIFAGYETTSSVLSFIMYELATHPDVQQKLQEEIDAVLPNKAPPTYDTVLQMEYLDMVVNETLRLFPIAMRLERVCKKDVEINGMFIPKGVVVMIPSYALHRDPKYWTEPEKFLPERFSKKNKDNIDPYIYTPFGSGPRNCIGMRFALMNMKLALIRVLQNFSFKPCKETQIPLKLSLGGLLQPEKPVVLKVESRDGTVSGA

For the compound `O=C(O)c1cccc(Cc2cc(Cl)ccc2OCc2ccc(F)cc2)n1`, the IC50 in [1] was 0.1 µM.
On to `Cc1cc(C(=O)[O-])nn1Cc1cc(Br)ccc1OCc1ccc(Cl)cc1Cl.[Na+]`, for which the Ratio in the data set on Brain is less than 0.05. Further, the Activity in the data set with Rattus norvegicus [2] amounted to 70%. Further, in data set [1], the IC50 was 0.000129 µM.
As to `O=C(O)c1cccc(Cc2cc(Cl)ccc2OCc2c(F)cc(F)cc2F)n1`, in data set [1], the IC50 is 0.0794 µM.
In turn, `O=C(O)c1cccc(Cc2cc(Cl)ccc2OCc2ccccc2Cl)n1` showed an IC50 in data set [1] of 0.0398 µM.
On to `O=C(O)c1cccc(Cc2cc(Cl)ccc2OCc2ccc(Cl)cc2Cl)n1`, for which the IC50 against Cytochrome P450 1A2 is 32 µM; in data set [1] it was 0.01 µM; at Cytochrome P450 2C9, 4.8 µM; at Cytochrome P450 2C19 it was greater than 50 µM; against Cytochrome P450 2D6, greater than 50 µM. The metabolised at 0.5 h in [3] and in data set [5] was less than 15% each time. The inhibition constant (Ki) in data set [4] is 0.0251 µM. The compound also came in with a logD in data set [6] of 2.6.
`O=C(O)c1cccc(C2=C(c3cc(Cl)ccc3OCc3ccc(F)cc3F)CCC2)n1`: in data set [7], the fold change (FC) is greater than 400.
On to `O=C(O)c1cccc(Cc2cc(Cl)ccc2OCc2ccc(F)cc2F)n1`, for which the IC50 in [1] is 0.0251 µM.
Consider `O=C(O)c1cccc(Cc2cc(Cl)ccc2OCC2CCCC2)n1`, for which the IC50 in data set [1] was 0.0316 µM.
Consider `O=C(O)c1cccc(Cc2cc(Cl)ccc2OCC2CC2)n1`, for which the IC50 in data set [1] is 0.2 µM.
On the same count and under the same terms, the result for `O=C(O)c1cccc(Cc2cc(Cl)ccc2OCC2CCCCC2)n1` reads 0.1 µM; that for `O=C(O)c1cccc(Cc2cc(Cl)ccc2OCc2ccc(Cl)cc2)n1`, 0.0398 µM.
For `O=C([O-])c1cccc(Cc2cc(Cl)ccc2OCc2ccc(F)cc2Cl)n1.[Na+]`, the concentration at 1 h turned out to be 1120 nM in data set [8]; 346 nM in [10]; 256 nM in [11]; 3010 nM in data set [12]; 93 nM in data set [15]; 836 nM in [17]. Also, the IC50 at Cytochrome P450 1A2 is 61 µM; at Cytochrome P450 3A4 [9], greater than 100 µM; in data set [1], 0.0126 µM; against Cytochrome P450 2C9, 15 µM; against Cytochrome P450 3A4 [16], 35 µM; against Cytochrome P450 2C19, 28 µM. At Cytochrome P450 2D6, the IC50 was greater than 100 µM. Besides, in data set [4], the Ki was 0.1 µM. Besides, the ED50 in the data set with Rattus norvegicus [13] is 5.6 mg/kg. The figures for the Kp at 1 h in data set [14], in [18] and in data set [19] were 0.3, 0.31 and 0.31, respectively. In addition, the logD in data set [6] turned out to be 2.
With `O=C(O)c1cccc(Cc2cc(Cl)ccc2OCc2ccccc2F)n1`, the concentration for half-maximal inhibition (IC50) in data set [1] was 0.0794 µM.

Values taken from ChEMBL document CHEMBL1138602, “Discovery of sodium 6-[(5-chloro-2-{[(4-chloro-2-fluorophenyl)methyl]oxy}phenyl)methyl]-2-pyridinecarboxylate (GSK269984A) an EP(1) receptor antagonist for the treatment of inflammatory pain” (Bioorg Med Chem Lett, 2009).
